Results from publication PMC4433875 (European journal of medicinal chemistry, 2015).

Assays:
[1] = test system: triple-negative human breast cancer cell line MDA-MB-468; experiment: XTT cell killing assay, MDA-MB-468; assay type: cell-based; conditions: growth inhibition
Procedure, shortened: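 MDA-MB-468 cells were grown in low-glucose DMEM with 10% FBS and 1% penicillin-streptomycin and plated one day before dosing. They received a four-day drug treatment, with the XTT proliferation kit read on day 6 after drug addition. Triplicate sets were compiled to give dose-dependent cytotoxicity.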

[2] = molecular target: T1, RAD51 (Homo sapiens, UniProt Q06609); experiment: Multimer formation assay; assay type: biochemical; conditions: RAD51:IBR120 1:10 molar ratio, vs DMSO
T1 sequence (Q06609 1-339): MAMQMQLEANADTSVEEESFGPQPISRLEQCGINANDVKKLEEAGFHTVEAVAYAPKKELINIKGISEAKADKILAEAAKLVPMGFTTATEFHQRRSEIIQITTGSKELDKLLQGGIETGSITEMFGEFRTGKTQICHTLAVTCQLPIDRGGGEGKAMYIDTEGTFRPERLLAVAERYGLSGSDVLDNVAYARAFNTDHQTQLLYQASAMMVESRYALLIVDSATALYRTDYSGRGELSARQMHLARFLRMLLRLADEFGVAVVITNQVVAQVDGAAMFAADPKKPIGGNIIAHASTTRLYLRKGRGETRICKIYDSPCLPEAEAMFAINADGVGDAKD
Procedure, shortened: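 RAD51 (3.2 µg) was incubated with test compound (1:10 molar ratio) for 15 min at 37°C. Buffer was added (50mM triethanolamine-HCl pH7.5, 0.5mM Mg(OAc)2, 1mM DTT, 2mM ATP, 100 µg/ml BSA) and incubation continued 15 min. The mixture was run on a Superdex 200 gel filtration column equilibrated in the same buffer. Fractions were dot-blotted on PVDF and probed with anti-RAD51 mAb 14B4.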

[3] = test system: HeLa cells stably expressing DR-GFP; experiment: I-SceI inducible gene conversion; assay type: cell-based, human; conditions: 10 or 20 µM, 24 hours, flow cytometry
Procedure, shortened: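 HeLa cells carrying stably integrated DR-GFP, selected with 2 µg/mL puromycin, were transfected with the I-SceI expression vector pCBASce for 24 h to induce DSBs. Cells were then exposed to DMSO or 10 or 20 µM test compound for another 24 h, trypsinized and analysed by flow cytometry for the percentage of GFP-positive cells. Three independent experiments, means±SD.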

[4] = test system: panel of cancer cell lines; experiment: XTT assay, panel of cancer cell lines; assay type: cell-based, human
[5] = test system: most tested cancer cell lines; conditions: read-out: IC50 values for most tested cancer cell lines; original IBR2; cited from earlier work

SMILES: O=S(=O)(Cc1ccccc1)N1CCc2ccccc2[C@@H]1c1n[nH]c2ccccc12 [IBR117, (R)-1-(1H-Indazol-3-yl)-2-phenylmethanesulfonyl-1,2,3,4-tetrahydro-isoquinoline]
- fold increase in activity compared to parental compound IBR2 [1]: 1.6~2.4 fold

SMILES: O=S(=O)(Cc1ccccc1)N1CC=Cc2ccccc2[C@H]1c1c[nH]c2ccccc12 [IBR116]
- change of activity on increasing the central ring size from six to seven [1]: almost complete loss of function

SMILES: O=S(=O)(Cc1ccccc1)N1Cc2ccccc2[C@@H]1c1c[nH]c2ccccc12 [IBR120, (R)-3-(2-(benzylsulfonyl)isoindolin-1-yl)-1H-indole]
- RAD51 multimerization (gel filtration elution profile) [2]: can inhibit RAD51 multimerization
- HR frequency (GFP positive population) [3]: significantly reduced
- IC50 ([4]; Homo sapiens, read-out: IC50 values in most tested cancer cell lines): 3 to 5 µM
- difference between the IC50 values in normal and cancer cells ([4]; normal MCF10A vs cancer cell lines): Approximately 10 fold

SMILES: O=S(=O)(Cc1ccccc1)N1C=Cc2ccccc2C1c1c[nH]c2ccccc12 (centres unmarked) [IBR2]
- IC50 [5]: 12 to 20 µM

SMILES: O=S(=O)(Cc1ccccc1)N1CC=Cc2ccccc2[C@@H]1c1c[nH]c2ccccc12 [IBR115]
- change of activity on increasing the central ring size from six to seven [1]: minimal change of activity
